According to ChEMBL document CHEMBL4680335, “Synthesis, anticancer and antimicrobial evaluation of new benzofuran based derivatives: PI3K inhibition, quorum sensing and molecular modeling study” (Bioorg Med Chem, 2021):
Converted amounts (≈) assume the structure as drawn.

System: HepG2
Experiment: Antiproliferative activity against human HepG2 cells assessed as reduction in cell growth
Assay type: functional, cell-based
Settings: not given

Q: With `O=CC(/N=N/c1ccc([N+](=O)[O-])cc1)=C(\O)c1cc2ccccc2o1` as the molecule, how does the IC50 read?
A: 35.4 µM

Q: For `C/C(=N\Nc1nc(-c2ccccc2)cs1)c1cc2ccccc2o1`, which IC50 is on record?
A: 10.3 µM

Q: For `C/C(=N\Nc1nc(-c2ccc(C)cc2)cs1)c1cc2ccccc2o1`, which IC50 is on record?
A: 14.1 µM

Q: For `C/C(=N\Nc1nc(C)cs1)c1cc2ccccc2o1`, which IC50 is on record?
A: 4 µM

System: MCF7
Experiment: Antiproliferative activity against human MCF7 cells assessed as reduction in cell growth
Assay type: functional, cell-based
Settings: not given

Q: For `O=CC(/N=N/c1ccc([N+](=O)[O-])cc1)=C(\O)c1cc2ccccc2o1`, which IC50 is on record?
A: 43.2 µM

Q: For `C/C(=N\Nc1nc(-c2ccccc2)cs1)c1cc2ccccc2o1`, which IC50 is on record?
A: 8.49 µM

Q: Which IC50 does the source give for `C/C(=N\Nc1nc(-c2ccc(C)cc2)cs1)c1cc2ccccc2o1` here?
A: 11.1 µM

Q: Which IC50 does the source give for `C/C(=N\Nc1nc(C)cs1)c1cc2ccccc2o1` here?
A: 4.89 µM

System: HeLa
Experiment: Antiproliferative activity against human HeLa cells assessed as reduction in cell growth
Assay type: functional, cell-based
Settings: not given

Q: For `O=CC(/N=N/c1ccc([N+](=O)[O-])cc1)=C(\O)c1cc2ccccc2o1`, which IC50 is on record?
A: 37.8 µM

Q: Which IC50 does the source give for `C/C(=N\Nc1nc(-c2ccccc2)cs1)c1cc2ccccc2o1` here?
A: 11.7 µM

Q: For `C/C(=N\Nc1nc(-c2ccc(C)cc2)cs1)c1cc2ccccc2o1`, which IC50 is on record?
A: 14.3 µM

System: PC-3
Experiment: Antiproliferative activity against human PC3 cells assessed as reduction in cell growth
Assay type: functional, cell-based
Settings: not given

Q: With `O=CC(/N=N/c1ccc([N+](=O)[O-])cc1)=C(\O)c1cc2ccccc2o1` as the molecule, how does the IC50 read?
A: 49.6 µM

Q: Which IC50 does the source give for `C/C(=N\Nc1nc(-c2ccccc2)cs1)c1cc2ccccc2o1` here?
A: 16.7 µM

Q: With `C/C(=N\Nc1nc(-c2ccc(C)cc2)cs1)c1cc2ccccc2o1` as the molecule, how does the IC50 read?
A: 21.4 µM

Q: With `C/C(=N\Nc1nc(C)cs1)c1cc2ccccc2o1` as the molecule, how does the IC50 read?
A: 8.99 µM

System: WI-38
Experiment: Cytotoxicity against human WI38 cells by MTT assay
Assay type: cell-based
Settings: not given

Q: Which IC50 does the source give for `C/C(=N\Nc1nc(-c2ccccc2)cs1)c1cc2ccccc2o1` here?
A: 41.7 µM

Q: Which IC50 does the source give for `C/C(=N\Nc1nc(C)cs1)c1cc2ccccc2o1` here?
A: 44.3 µM

Biological target: Phosphatidylinositol 4,5-bisphosphate 3-kinase catalytic subunit alpha isoform (Homo sapiens, UniProt P42336)
Sequence (P42336 whole entry, canonical isoform): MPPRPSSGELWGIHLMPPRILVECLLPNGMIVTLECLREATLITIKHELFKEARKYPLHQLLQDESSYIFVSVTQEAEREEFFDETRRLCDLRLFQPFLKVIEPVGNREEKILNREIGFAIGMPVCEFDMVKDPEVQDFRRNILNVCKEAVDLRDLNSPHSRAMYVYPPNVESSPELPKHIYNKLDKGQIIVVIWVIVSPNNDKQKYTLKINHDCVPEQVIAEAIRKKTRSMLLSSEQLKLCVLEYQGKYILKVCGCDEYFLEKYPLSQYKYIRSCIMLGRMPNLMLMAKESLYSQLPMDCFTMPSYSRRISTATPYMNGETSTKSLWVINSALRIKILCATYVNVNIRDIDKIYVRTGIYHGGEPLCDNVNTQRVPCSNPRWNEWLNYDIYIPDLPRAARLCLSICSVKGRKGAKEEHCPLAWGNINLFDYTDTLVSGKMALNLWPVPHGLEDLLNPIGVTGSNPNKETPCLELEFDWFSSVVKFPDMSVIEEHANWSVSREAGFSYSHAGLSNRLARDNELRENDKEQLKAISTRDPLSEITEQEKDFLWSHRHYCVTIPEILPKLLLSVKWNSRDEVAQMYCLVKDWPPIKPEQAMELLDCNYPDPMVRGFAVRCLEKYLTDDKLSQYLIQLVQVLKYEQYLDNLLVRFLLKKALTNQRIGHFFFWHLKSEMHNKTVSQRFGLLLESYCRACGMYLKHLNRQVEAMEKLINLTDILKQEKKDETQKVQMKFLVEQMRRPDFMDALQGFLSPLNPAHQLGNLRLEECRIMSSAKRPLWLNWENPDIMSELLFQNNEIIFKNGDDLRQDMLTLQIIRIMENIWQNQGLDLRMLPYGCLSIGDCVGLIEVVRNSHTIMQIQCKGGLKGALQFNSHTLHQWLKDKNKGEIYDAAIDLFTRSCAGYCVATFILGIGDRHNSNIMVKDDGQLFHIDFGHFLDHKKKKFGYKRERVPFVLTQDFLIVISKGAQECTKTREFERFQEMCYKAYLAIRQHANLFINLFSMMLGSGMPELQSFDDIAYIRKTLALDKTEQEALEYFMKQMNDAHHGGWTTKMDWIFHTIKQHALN
Experiment: Inhibition of human PI3Kalpha by ELISA
Settings: not given
Outline: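 Human PI3Kα activity measured by ELISA in wells coated with a PI3K-specific antibody. Standard or test compound was added at room temperature and absorbance read. A log–log standard curve related absorbance to standard concentration. Percent inhibition was calculated against control, and IC50 was obtained from concentration/inhibition curves.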

Q: With `C/C(=N\Nc1nc(-c2ccccc2)cs1)c1cc2ccccc2o1` as the molecule, how does the IC50 read?
A: 4.1 µM

Q: For `C/C(=N\Nc1nc(C)cs1)c1cc2ccccc2o1`, which IC50 is on record?
A: 20.5 µM

System: MCF7
Experiment: Induction of cell cycle arrest in human MCF7 cells assessed as accumulation at G0-G1 phase at […] incubated for 24 hrs by propidium iodide staining based flow cytometry analysis (reference value: 53.89 %)
Assay type: functional
Parameters: dose or concentration left out as unconfirmed
Settings: not given

Q: With `C/C(=N\Nc1nc(-c2ccccc2)cs1)c1cc2ccccc2o1` as the molecule, how does the Activity read?
A: 39.61%

System: MCF7
Experiment: Induction of cell cycle arrest in human MCF7 cells assessed as accumulation at S phase at […] incubated for 24 hrs by propidium iodide staining based flow cytometry analysis (reference value: 36.26 %)
Assay type: functional
Parameters: dose or concentration left out as unconfirmed
Settings: not given

Q: For `C/C(=N\Nc1nc(-c2ccccc2)cs1)c1cc2ccccc2o1`, which Activity is on record?
A: 29.57%

System: MCF7
Experiment: Induction of cell cycle arrest in human MCF7 cells assessed as accumulation at G2/M phase at […] incubated for 24 hrs by propidium iodide staining based flow cytometry analysis (reference value: 9.85 %)
Assay type: functional
Parameters: dose or concentration left out as unconfirmed
Settings: not given

Q: For `C/C(=N\Nc1nc(-c2ccccc2)cs1)c1cc2ccccc2o1`, which Activity is on record?
A: 30.82%

System: MCF7
Experiment: Induction of apoptosis in human MCF7 cells assessed as accumulation at preG1 phase at […] incubated for 24 hrs by propidium iodide staining based flow cytometry analysis (reference value: 1.78 %)
Assay type: functional
Parameters: dose or concentration left out as unconfirmed
Settings: not given

Q: With `C/C(=N\Nc1nc(-c2ccccc2)cs1)c1cc2ccccc2o1` as the molecule, how does the Activity read?
A: 29.93%

System: MCF7
Experiment: Induction of apoptosis in human MCF7 cells assessed as early apoptotic cells at […] incubated for 24 hrs by Annexin V-FITC and propidium iodide staining based flow cytometry analysis (reference value: 0.42 %)
Assay type: functional
Parameters: dose or concentration left out as unconfirmed
Settings: not given

Q: Which Activity does the source give for `C/C(=N\Nc1nc(-c2ccccc2)cs1)c1cc2ccccc2o1` here?
A: 5.92%

System: MCF7
Experiment: Induction of apoptosis in human MCF7 cells assessed as late apoptotic cells at […] incubated for 24 hrs by Annexin V-FITC and propidium iodide staining based flow cytometry analysis (reference value: 0.15 %)
Assay type: functional
Parameters: dose or concentration left out as unconfirmed
Settings: not given

Q: Which Activity does the source give for `C/C(=N\Nc1nc(-c2ccccc2)cs1)c1cc2ccccc2o1` here?
A: 14.65%

System: MCF7
Experiment: Induction of apoptosis in human MCF7 cells assessed as necrotic cells at […] incubated for 24 hrs by Annexin V-FITC and propidium iodide staining based flow cytometry analysis (reference value: 1.21 %)
Assay type: functional
Parameters: dose or concentration left out as unconfirmed
Settings: not given

Q: For `C/C(=N\Nc1nc(-c2ccccc2)cs1)c1cc2ccccc2o1`, which Activity is on record?
A: 9.36%

System: Staphylococcus aureus
Experiment: Antibacterial activity against Staphylococcus aureus ATCC 29213 assessed as diameter of zone inhibition at 5 mg/ml incubated for 24 hrs by agar plate diffusion method
Assay type: functional
Settings: read-out: DIZ
Outline: (§1)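 Cup (well) agar diffusion in Mueller Hinton agar. Overnight MH broth culture diluted to 0.5 McFarland; 20 μL mixed into MH agar at 50 °C, poured into 9-cm plates. Wells cut with a cork borer and filled with 100 μL compound in DMSO (final 5 mg/mL). DMSO as negative control, ampicillin/clavulanic acid as reference. 37 °C, 24 h; inhibition zone diameter in mm.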

Q: Which zone of inhibition at 5000 µg/mL does the source give for `O=CC(/N=N/c1ccc([N+](=O)[O-])cc1)=C(\O)c1cc2ccccc2o1` here?
A: 6 mm

System: Bacillus cereus
Experiment: Antibacterial activity against Bacillus cereus UW85 assessed as diameter of zone inhibition at 5 mg/ml incubated for 24 hrs by agar plate diffusion method
Assay type: functional
Settings: read-out: DIZ
Outline: as §1

Q: For `C/C(=N\Nc1nc(C)cs1)c1cc2ccccc2o1`, which zone of inhibition at 5000 µg/mL is on record?
A: 11 mm

System: Pseudomonas aeruginosa
Experiment: Antibacterial activity against Pseudomonas aeruginosa PAO1 assessed as diameter of zone inhibition at 5 mg/ml incubated for 24 hrs by agar plate diffusion method
Assay type: functional
Settings: read-out: DIZ
Outline: as §1

Q: For `O=CC(/N=N/c1ccc([N+](=O)[O-])cc1)=C(\O)c1cc2ccccc2o1`, which zone of inhibition at 5000 µg/mL is on record?
A: 10 mm

System: Candida albicans
Experiment: Antifungal activity against Candida albicans CS35 assessed as diameter of zone inhibition at 5 mg/ml incubated for 24 hrs by agar plate diffusion method
Assay type: functional
Settings: read-out: DIZ
Outline: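 Cup diffusion using Sabouraud's medium for C. albicans. 100 μL compound in DMSO (5 mg/mL) per well, DMSO as negative control, fluconazole as reference. 37 °C, 24 h; inhibition zone diameter in mm.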

Q: Which zone of inhibition at 5000 µg/mL does the source give for `O=CC(/N=N/c1ccc([N+](=O)[O-])cc1)=C(\O)c1cc2ccccc2o1` here?
A: 9 mm

Q: With `C/C(=N\Nc1nc(C)cs1)c1cc2ccccc2o1` as the molecule, how does the zone of inhibition at 5000 µg/mL read?
A: 10 mm

System: not listed separately
Experiment: Inhibition of quorum sensing in Chromobacterium violaceum ATCC 12472 assessed as inhibition zone at 5 mg/ml incubated for 48 hrs by well diffusion method
Assay type: functional
Settings: read-out: IZ
Outline: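 Chromobacterium violaceum ATCC 12472 grown in LB broth at 28 °C, 48 h. 50 μL inoculated into 5 ml soft LB agar and overlaid on LB agar plates. Wells received 100 μL compound in DMSO (5 mg/ml); DMSO as negative control. 28 °C, 48 h. Growth-inhibition radius r1 and pigment-plus-growth radius r2 measured; QS inhibition = r2 − r1 (mm).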

Q: With `C/C(=N\Nc1nc(C)cs1)c1cc2ccccc2o1` as the molecule, how does the zone of inhibition at 5000 µg/mL read?
A: 7 mm

System: Staphylococcus aureus
Experiment: Antibacterial activity against Staphylococcus aureus ATCC 29213 assessed as reduction in bacterial growth incubated for 18 hrs by two-fold serial dilution method
Assay type: functional
Settings: not given
Outline: (§2)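 Broth microdilution per CLSI 2015. Selection: compounds active in agar diffusion. Twofold (1:1) dilutions in 0.1 ml MH broth; inoculum 5 × 10^6 CFU/ml diluted suspension. Ampicillin/clavulanic acid as positive control.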

Q: With `O=CC(/N=N/c1ccc([N+](=O)[O-])cc1)=C(\O)c1cc2ccccc2o1` as the molecule, how does the MIC read?
A: 8 µg/mL (≈ 23.7 µM)

Q: For `C/C(=N\Nc1nc(C)cs1)c1cc2ccccc2o1`, which MIC is on record?
A: 64 µg/mL (≈ 236 µM)

System: Bacillus cereus
Experiment: Antibacterial activity against Bacillus cereus UW85 assessed as reduction in bacterial growth incubated for 18 hrs by two-fold serial dilution method
Assay type: functional
Settings: not given
Outline: as §2

Q: For `C/C(=N\Nc1nc(C)cs1)c1cc2ccccc2o1`, which MIC is on record?
A: 128 µg/mL (≈ 472 µM)

System: Pseudomonas aeruginosa
Experiment: Antibacterial activity against Pseudomonas aeruginosa PAO1 assessed as reduction in bacterial growth incubated for 18 hrs by two-fold serial dilution method
Assay type: functional
Settings: not given
Outline: as §2

Q: Which MIC does the source give for `O=CC(/N=N/c1ccc([N+](=O)[O-])cc1)=C(\O)c1cc2ccccc2o1` here?
A: 512 µg/mL (≈ 1520 µM)

System: Candida albicans
Experiment: Antifungal activity against Candida albicans CS35 assessed as reduction in fungal growth incubated for 18 hrs by two-fold serial dilution method
Assay type: functional
Settings: not given
Outline: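 Broth microdilution per CLSI M27-A3/M38-A2. Selection: compounds active in agar diffusion. Twofold (1:1) dilutions in 0.1 ml yeast peptone dextrose medium; fluconazole as positive control.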

Q: With `O=CC(/N=N/c1ccc([N+](=O)[O-])cc1)=C(\O)c1cc2ccccc2o1` as the molecule, how does the MIC read?
A: 256 µg/mL (≈ 759 µM)

Q: For `C/C(=N\Nc1nc(C)cs1)c1cc2ccccc2o1`, which MIC is on record?
A: 128 µg/mL (≈ 472 µM)

System: not listed separately
Experiment: Safety index, ratio of IC50 for cytotoxicity against human WI-38 cells to IC50 for antiproliferative activity against human HepG2 cells
Assay type: toxicity, cell-based
Settings: WI-38 cells versus HepG2 cells

Q: Which selectivity ratio does the source give for `C/C(=N\Nc1nc(-c2ccccc2)cs1)c1cc2ccccc2o1` here?
A: 4.04

Q: With `C/C(=N\Nc1nc(C)cs1)c1cc2ccccc2o1` as the molecule, how does the selectivity ratio read?
A: 11.1

System: not listed separately
Experiment: Safety index, ratio of IC50 for cytotoxicity against human WI-38 cells to IC50 for antiproliferative activity against human MCF7 cells
Assay type: toxicity, cell-based
Settings: WI-38 cells versus MCF7 cells

Q: Which selectivity ratio does the source give for `C/C(=N\Nc1nc(-c2ccccc2)cs1)c1cc2ccccc2o1` here?
A: 4.91

Q: With `C/C(=N\Nc1nc(C)cs1)c1cc2ccccc2o1` as the molecule, how does the selectivity ratio read?
A: 9.06

System: not listed separately
Experiment: Safety index, ratio of IC50 for cytotoxicity against human WI-38 cells to IC50 for antiproliferative activity against human HeLa cells
Assay type: toxicity, cell-based
Settings: WI-38 cells versus HeLa cells

Q: Which selectivity ratio does the source give for `C/C(=N\Nc1nc(-c2ccccc2)cs1)c1cc2ccccc2o1` here?
A: 3.56

Q: Which selectivity ratio does the source give for `C/C(=N\Nc1nc(C)cs1)c1cc2ccccc2o1` here?
A: 4.94

System: not listed separately
Experiment: Safety index, ratio of IC50 for cytotoxicity against human WI-38 cells to IC50 for antiproliferative activity against human PC-3 cells
Assay type: toxicity, cell-based
Settings: WI-38 cells versus PC-3 cells

Q: For `C/C(=N\Nc1nc(-c2ccccc2)cs1)c1cc2ccccc2o1`, which selectivity ratio is on record?
A: 2.49

Q: With `C/C(=N\Nc1nc(C)cs1)c1cc2ccccc2o1` as the molecule, how does the selectivity ratio read?
A: 4.93
